viability, differential viability (reversal) and inhibition data for 19 compounds are collected here from PubChem BioAssay.

Calls of active or inactive are those of the source. Rule as the data show it, unless noted: active = inhibition above about 31%; inactive = the rest.

The nature of assay [1]: HUVEC growth inhibition – cell-based, human, primary screen (AID 575;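 active = viability at or below 30% in both replicate assays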;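 also: 100% = median of untreated cell wells with 0.1% DMSO on each plate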). The settings on record: HUVEC proliferation, CellTiter-Glo luminescence, 72 h; at 10 µM; stronger effect = lower value. Put shortly: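 Test system: primary human umbilical vein endothelial cells; medium: endothelial basal medium with 2% FBS plus growth supplements; dosing: 10 µM compound only; times: 72 h treatment at 37 °C; signal: CTG luminescence; read-out: % viability relative to median vehicle-well signal on each plate; control set: vehicle and MePR control wells; plate: 384-well, collagen-coated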
(In general: ATP-based viability assays read luminescence as a measure of living cells.)

A short description of assay [2]: H69AR cell proliferation blockers – human, duplicate replicates, primary screen (AID 580;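 active = viability at or under a set limit in both replicates, limit being median viability minus 3 SD, cut at about 48% in these data, passing the limit was not always enough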;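 also: 100% = mean luminescence of untreated wells and 0% = no signal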). Conditions: H69AR lung tumor cells viability, ATP luminescence, 72 h; at 10 µM; stronger effect = lower value.
The nature of assay [3]: MRP1 drug-resistance reversers in H69AR cells – cell-based, doxorubicin co-treatment, pilot screen (AID 601;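 active = viability loss from added drug above about 55%, and viability with drug at most 40%, in both replicates, limit read from the data, passing the limit was not always enough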). The settings on record: CellTiter-Glo, 72 h, at 10 µM; for differential viability (reversal): stronger effect = higher value.
Assay [4] in a line: yeast transport mutant growth inhibition pilot in 384-well plates, post-Golgi transport modulator project (AID 636). Conditions: absorbance 615 nm, about 18 h, stronger effect = higher value.
Assay [5] can be described thus: growth suppression of yeast trafficking mutant, preliminary HTS, modulators of trafficking downstream of Golgi apparatus project, 1536-format plate, OD 615 nm (AID 637; in the data active = inhibition above about 30%). The settings on record: yeast transport mutant growth, absorbance 615 nm, 18 h; stronger effect = higher value.
Setting [6] is: H69AR cells + 2 uM doxorubicin, measured here: viability with 2 uM doxorubicin, stronger effect = lower value.
The mark [7] stands for this setting: H69AR cells, compound alone cytotoxicity.

For the compound `CC1CCN(C(=O)c2ccc(C(=O)N3CCC(C)CC3)cc2)CC1`, the viability (in general, a read-out of living cells in per cent, often relative to untreated cells) is 87.3% (inactive) in assay [1], 101% (inactive) in assay [2], 95.4% in assay [3] (setting [6]) and 101% in assay [3] (setting [7]). Besides, the differential viability (reversal) in assay [3] (H69AR cells + 2 uM doxorubicin) is 5.22% (inactive). Besides, the inhibition (commonly the change of the read-out against control, counted positive when it falls) in assay [4] was -0.66% (inactive); in assay [5], 0.48% (inactive).

As to `O=C(COc1ccc(Cl)cc1)Nc1ncccn1`, the viability in assay [1] was 106% (inactive); in assay [2], 107% (inactive); in assay [3] (setting [6]), 92.6%; in assay [3] (setting [7]), 107%. Also, the differential viability (reversal) in assay [3] (H69AR cells + 2 uM doxorubicin) is 14.6% (inactive). For the same compound, the inhibition in assay [4] was -1.05% (inactive); in assay [5], 4.13% (inactive).

For `CC1(C)CC(=O)C2=C(C1)N(Cc1ccco1)C(=O)C2(NC(=O)C1CCCCC1)C(F)(F)F` (stereo not drawn), the viability was 88% (inactive) in assay [1], 92.1% (inactive) in assay [2], 81.3% in assay [3] (setting [6]) and 92.1% in assay [3] (setting [7]). Further, in assay [3] (H69AR cells + 2 uM doxorubicin), the differential viability (reversal) is 10.7% (inactive). Moreover, the inhibition in assay [4] is -4.47% (inactive); in assay [5], 5.56% (inactive).

Take `CCn1c(SCC(=O)Nc2ccc(C(=O)OC)cc2)nnc1-c1cccs1`: the viability in assay [1] is 109% (inactive); in assay [2], 92.3% (inactive); in assay [3] (setting [6]) it was 86.6%; in assay [3] (setting [7]) it was 92.3%. For the same compound, in assay [3] (H69AR cells + 2 uM doxorubicin), the differential viability (reversal) was 5.75% (inactive). The inhibition in assay [4] is -6% (inactive); in assay [5] it was 6.98% (inactive).

Regarding `CCOC(=O)c1nn(-c2sc(C(=O)OC)c(C)c2C(=O)OC)cc1O`, the viability in assay [1] was 105% (inactive); in assay [2] it was 85.1% (inactive); in assay [3] (setting [6]), 81.7%; in assay [3] (setting [7]), 85.1%. Moreover, the differential viability (reversal) in assay [3] (H69AR cells + 2 uM doxorubicin) was 3.34% (inactive). Besides, the inhibition in assay [4] was -1.82% (inactive); in assay [5], 3.33% (inactive).

For the compound `CC(C)OC(=O)CSc1nnc(-c2ccccn2)n1-c1ccccc1`, the viability in assay [1] was 87.3% (inactive); in assay [2], 92.1% (inactive); in assay [3] (setting [6]) it was 94.8%; in assay [3] (setting [7]), 92.1%. Further, the differential viability (reversal) in assay [3] (H69AR cells + 2 uM doxorubicin) is -2.68% (inactive). Further, the values for the inhibition in assay [4] and in assay [5] were -1.87% (inactive) and -9.52% (inactive), respectively.

As for `CC(C)Cc1nc2oc3c(N4CCN(CCO)CC4)ncnc3c2c2c1CCCC2`, the viability in assay [1] is 52.4% (inactive); in assay [2] it was 42.6% (active); in assay [3] (setting [6]), 54.7%; in assay [3] (setting [7]), 42.6%. The differential viability (reversal) in assay [3] (H69AR cells + 2 uM doxorubicin) was -12.1% (inactive). Besides, the figures for the inhibition in assay [4] and in assay [5] were -0.26% (inactive) and -6.33% (inactive), respectively.

`Cc1ccc(CSc2nc3c(c(=O)[nH]2)C(c2ccncc2)C2=C(CCCC2=O)N3)cc1` (stereo not drawn): the viability is 72.5% (inactive) in assay [1], 97.9% (inactive) in assay [2], 91.1% in assay [3] (setting [6]) and 97.9% in assay [3] (setting [7]). Moreover, the differential viability (reversal) in assay [3] (H69AR cells + 2 uM doxorubicin) was 6.75% (inactive). Moreover, the inhibition in assay [4] was -3.03% (inactive); in assay [5], 2.22% (inactive).

`CC(=O)c1cccc(NS(=O)(=O)c2ccc3c(c2)oc(=O)n3C)c1`: the viability in assay [1] was 92.4% (inactive); in assay [2], 106% (inactive); in assay [3] (setting [6]), 96.7%; in assay [3] (setting [7]) it was 106%. Besides, the differential viability (reversal) in assay [3] (H69AR cells + 2 uM doxorubicin) was 8.94% (inactive). For the same compound, the inhibition in assay [4] is -2.67% (inactive); in assay [5] it was -1.9% (inactive).

Regarding `Cc1ccc(C(=O)CSc2nnc(CNc3ccc(C)cc3C)o2)cc1`, the viability in assay [1] was 81.7% (inactive); in assay [2], 81.2% (inactive); in assay [3] (setting [6]), 80.4%; in assay [3] (setting [7]), 81.2%. For the same compound, the differential viability (reversal) in assay [3] (H69AR cells + 2 uM doxorubicin) was 0.795% (inactive). In addition, the results for the inhibition in assay [4] and in assay [5] were -0.92% (inactive) and -10.5% (inactive), respectively.

In the case of `COc1ccc2c(c1)c1c(n2C(C)=O)C(OC(C)=O)=NCC1`, the viability was 92.4% (inactive) in assay [1], 87.4% (inactive) in assay [2], 87.5% in assay [3] (setting [6]) and 87.4% in assay [3] (setting [7]). Also, in assay [3] (H69AR cells + 2 uM doxorubicin), the differential viability (reversal) was -0.05% (inactive). The inhibition in assay [4] was -5.39% (inactive); in assay [5], 5.71% (inactive).

Regarding `CCNc1oc(COc2cccc(C)c2)nc1C#N`, the viability in assay [1] was 101% (inactive); in assay [2], 90.9% (inactive); in assay [3] (setting [6]), 77.1%; in assay [3] (setting [7]), 90.9%. For the same compound, the differential viability (reversal) in assay [3] (H69AR cells + 2 uM doxorubicin) is 13.8% (inactive). Besides, the inhibition in assay [4] was -7.53% (inactive); in assay [5], -10.3% (inactive).

For `COc1cccc(-c2cc(C(F)(F)F)n3nc(N)nc3n2)c1`, the viability in assay [1] was 92.3% (inactive); in assay [2] it was 88.9% (inactive); in assay [3] (setting [6]) it was 91.6%; in assay [3] (setting [7]), 88.9%. Besides, the differential viability (reversal) in assay [3] (H69AR cells + 2 uM doxorubicin) was -2.71% (inactive). The inhibition in assay [4] was -0.53% (inactive); in assay [5], 10.3% (inactive).

In the case of `COc1cccc(CN(C(=O)c2cc3ccccc3oc2=O)C2CC2)c1`, the viability is 99.1% (inactive) in assay [1], 102% (inactive) in assay [2], 96.1% in assay [3] (setting [6]) and 102% in assay [3] (setting [7]). The differential viability (reversal) in assay [3] (H69AR cells + 2 uM doxorubicin) is 5.67% (inactive). The inhibition in assay [4] was -0.13% (inactive); in assay [5], 0% (inactive).

`COc1ccccc1N(CN1CCCC1=O)C(=O)c1c(F)cccc1Cl`: the viability in assay [1] is 95% (inactive); in assay [2], 97.5% (inactive); in assay [3] (setting [6]), 97.6%; in assay [3] (setting [7]) it was 97.5%. Further, the differential viability (reversal) in assay [3] (H69AR cells + 2 uM doxorubicin) was -0.095% (inactive). Further, the inhibition in assay [4] is -5.2% (inactive); in assay [5] it was -0.32% (inactive).

Take `O=C(Nc1ccccc1C(=O)N1CCOCC1)C1COc2ccccc2O1` (stereo not drawn): the viability in assay [1] is 100% (inactive); in assay [2], 103% (inactive); in assay [3] (setting [6]), 96.6%; in assay [3] (setting [7]), 103%. Also, in assay [3] (H69AR cells + 2 uM doxorubicin), the differential viability (reversal) was 6.71% (inactive). Besides, the inhibition was -0.53% (inactive) in assay [4] and 0% (inactive) in assay [5].

In the case of `O=c1ccn(Cc2ccccc2Cl)cc1`, the viability in assay [1] was 99.9% (inactive); in assay [2], 88.2% (inactive); in assay [3] (setting [6]), 78.4%; in assay [3] (setting [7]), 88.2%. Further, the differential viability (reversal) in assay [3] (H69AR cells + 2 uM doxorubicin) is 9.77% (inactive). The values for the inhibition in assay [4] and in assay [5] were -4.47% (inactive) and -3.33% (inactive), respectively.

Consider `Cc1ccc(-c2ccc(=O)n(CCC(=O)NCCN3CCCCC3C)n2)cc1` (stereo not drawn), for which the viability in assay [1] was 94.9% (inactive); in assay [2], 91.3% (inactive); in assay [3] (setting [6]), 90.2%; in assay [3] (setting [7]) it was 91.3%. Further, the differential viability (reversal) in assay [3] (H69AR cells + 2 uM doxorubicin) is 1.11% (inactive). In addition, the inhibition was -4.27% (inactive) in assay [4] and -5.56% (inactive) in assay [5].

As to `O=C(NC1CCCC1)c1cc(-c2cccs2)on1`, the viability is 90.4% (inactive) in assay [1], 88.6% (inactive) in assay [2], 80.6% in assay [3] (setting [6]) and 88.6% in assay [3] (setting [7]). For the same compound, in assay [3] (H69AR cells + 2 uM doxorubicin), the differential viability (reversal) is 8.04% (inactive). Moreover, the inhibition in assay [4] is -4.21% (inactive); in assay [5], 3.17% (inactive).
